Measured values from different studies.
Lines come from different studies, so protocols differ.
Target: MAP/microtubule affinity-regulating kinase 3 (MARK3, Homo sapiens, UniProt P27448)

SMILES	assay	test system	setting	endpoint	result
N#CCCc1ccc2c(c1)-c1[nH]c3ccc([N+](=O)[O-])cc3c1CC(=O)N2	cell-free assay	–	0.5 µM	remaining signal	67.3%
Cn1nc(C(F)(F)F)cc1-c1cnc(N2CCc3cc(S(=O)(=O)Nc4c(F)cc(Cl)cc4F)cc(N4CCCC4=O)c32)nc1	binding, competition with immobilised ligand	–	1 µM	remaining binding	12%
NS(=O)(=O)c1ccc(CNc2nc(Nc3cccc(CN4CCOCC4)c3)ncc2C2CC2)cc1	enzyme activity, inhibitor, radiometric	–	1 µM	remaining activity	109%
CNc1cccc2cc(C(=O)Nc3ccc(C(=O)O)cc3)c(=O)[nH]c12	enzyme activity, inhibitor	–	10 µM	inhibition	-10%
O=C(Nc1cnc(Oc2ccc(F)cc2)nc1)N1CCc2ncccc2[C@@H]1c1ccc(F)cc1	cell-free assay, competition with immobilised ligand	–	1 µM	remaining binding	100%
CNc1cc(Oc2cc(C(=O)Nc3cc(N4CCN(C)CC4)cc(C(F)(F)F)c3)ccc2C)ncn1	target engagement in cells, inhibitor, chemoproteomics	Huh-7	1 µM	inhibition	-18.5%
COc1cccc2c(NCc3ccccc3)nc(-n3c(N)nc4ccccc43)nc12	target engagement in cells, inhibitor, chemoproteomics	–	20 mM	inhibition	-1%
Cc1cc(NC(=O)c2cccc(S(F)(F)(F)(F)F)c2)cc(-n2ccn3nc(-c4cccnc4)cc23)c1	cell-free assay, competition with immobilised ligand	–	1 µM	remaining binding	100%
O=C(NCCCNc1nc(Nc2cccc(CN3CCOCC3)c2)ncc1C1CC1)C1CCC1	enzyme activity, inhibitor, radiometric	–	1 µM	remaining activity	-1%
Oc1ccc(-c2nc(-c3ccncc3)c(-c3ccc(F)cc3)[nH]2)cc1	cell-free assay	–	0.5 µM	remaining signal	105%
C[C@H](c1ccnc(Nc2nc3ccc(-c4cc(N(C)C)ncn4)cc3[nH]2)c1)N1CCN(C(=O)CC(F)(F)F)CC1	cell-free assay, competition with immobilised ligand	–	0.1 µM	remaining binding	100%
Cc1nn(CC(F)(F)F)cc1Nc1nccc(NCCc2cnc[nH]2)n1	enzyme activity, inhibitor, radiometric	–	1 µM	remaining activity	126%
O=C(NS(=O)(=O)c1ccc(NCC2CCOCC2)c([N+](=O)[O-])c1)c1ccc(N2CCN(Cc3ccc(C(F)(F)F)cc3-c3ccc(Cl)cc3)CC2)cc1Oc1cnc2[nH]ccc2c1	cell-free assay, competition with immobilised ligand	–	1 µM	remaining binding	100%
O=C(NCCCNc1nc(Nc2cccc(NC(=O)N3CCCC3)c2)ncc1I)c1cccs1	enzyme activity, inhibitor, radiometric	–	1 µM	remaining activity	-4%
CCS(=O)(=O)c1cc2cc(C[C@](O)(CC(C)(C)c3ccc(F)cc3C(N)=O)C(F)(F)F)[nH]c2cn1	cell-free assay, competition with immobilised ligand	–	1 µM	remaining binding	100%
FC(F)(F)Oc1cccc(-c2cnc3ccc(-c4ccncc4)nn23)c1	enzyme activity, inhibitor, radiometric	–	1 µM	activity vs control	91%
Nc1nc(Nc2ccccc2)sc1C(=O)c1c(F)cccc1F	enzyme activity, inhibitor	–	10 µM	remaining activity	25%
Cc1nn(CC(F)(F)F)cc1Nc1ncc(C2CC2)c(NCCCNC(=O)C2CCC2)n1	enzyme activity, inhibitor, radiometric	–	1 µM	remaining activity	96%
COc1ccc(COc2ccc(Cc3cnc(N)nc3N)cc2OC)cc1	cell-free assay	–	0.5 µM	remaining signal	103%
O=C(Nc1cnn(-c2csc(C(=O)NC3COC3)c2)c1)Nc1ccccc1Cl	enzyme activity, inhibitor	–	5 µM	remaining activity	98.2%
CCCS(=O)(=O)Nc1ccc(F)c(C(=O)c2c[nH]c3ncc(-c4ccc(Cl)cc4)cc23)c1F	enzyme activity, inhibitor	–	1 µM	inhibition	< 10%
COc1cc2ncnc(Nc3ccc(Oc4ccccc4)cc3C)c2cc1OC	enzyme activity, inhibitor	–	1 µM	inhibition	8%
CN(C)CC#Cc1ccc(OCCCc2sc(N3CCc4cccc(C(=O)Nc5nc6ccccc6s5)c4C3)nc2C(=O)O)c(F)c1	cell-free assay, competition with immobilised ligand	–	1 µM	remaining binding	38%
c1cc(CN2CCOCC2)cc(Nc2ncc(C3CC3)c(NCCc3c[nH]cn3)n2)c1	enzyme activity, inhibitor, radiometric	–	1 µM	remaining activity	0%
COc1cc(/C=C/C(=O)CC(=O)/C=C/c2ccc(O)c(OC)c2)ccc1O	enzyme activity, inhibitor	–	1 µM	activity vs control	90%
Cc1nn(CC(F)(F)F)cc1Nc1nccc(NCCCNC(=O)C2CCC2)n1	enzyme activity, inhibitor, radiometric	–	1 µM	remaining activity	126%
CN(C)c1ncnc(-c2ccc3nc(Nc4cc(CN5CCN(C(=O)CC(F)(F)F)CC5)ccn4)[nH]c3c2)c1Cl	cell-free assay, competition with immobilised ligand	–	1 µM	remaining binding	100%
Cc1nn(CC(F)(F)F)cc1Nc1ncc(C2CC2)c(NCCc2c[nH]cn2)n1	enzyme activity, inhibitor, radiometric	–	1 µM	remaining activity	96%
O=C(CSc1nc2nccnc2c(=O)n1CCc1ccccc1)Nc1nccs1	enzyme activity, inhibitor	–	10 µM	inhibition	7%
